Results published in article PMC3058505 (Hepatology (Baltimore, Md.), 2010).
Structures can show the parent of a compound that is named as a salt.

Experiments:
replicon cells = assay: Proliferation and cytotoxicity assays; format: cell-based, human; conditions: medium containing 5 or 10% FBS
[1] = tested on: HCV NS5A and core protein in NS or FL replicons; assay: Western blot of HCV proteins in NS and FL replicons; format: cell-based, hepatitis C virus; conditions: biliverdin 20 µM, BR 200 µM or FeCl2 100 µM for 24 h; both replicon lines
In short: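 Log-phase NS (Huh5-15) or FL (Huh7.5 Con1) replicon cells were treated for 24 h. BV and BR were dissolved in 0.2 N NaOH, with vehicle controls. Cells were then lysed and analysed by Western blot with enhanced chemiluminescence detection. Band intensities were quantified by densitometry.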

[2] = molecular target: HCV NS3/4A protease (recombinant) (Hepatitis C virus genotype 1b, UniProt O92972); assay: SensoLyte 620 HCV Protease Assay with recombinant NS3/4A protease; format: biochemical
Chain of HCV NS3/4A protease (recombinant) (O92972 1013-1207, looked up, natural form): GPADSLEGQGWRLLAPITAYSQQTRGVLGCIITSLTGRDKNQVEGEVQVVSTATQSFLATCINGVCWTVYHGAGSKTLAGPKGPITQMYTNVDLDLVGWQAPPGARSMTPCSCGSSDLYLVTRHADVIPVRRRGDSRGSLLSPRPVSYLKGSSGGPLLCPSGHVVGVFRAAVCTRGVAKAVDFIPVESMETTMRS

[3] = tested on: J6/JFH infectious HCV in Huh7.5 cells; assay: J6/JFH HCV infection of Huh7.5 cells; format: cell-based, hepatitis C virus; conditions: BV 20–200 µM, 72 h; HCV polyvalent sera immunoreactivity and HCV RNA
In short: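 Huh7.5 cells were inoculated with infectious J6/JFH HCV and passed. They were then treated with BV at 0, 20 or 200 µM for 72 h. Cells were fixed in absolute methanol, washed in PBS and stained with genotype 2A polyvalent human serum. Detection used an anti-human alkaline phosphatase conjugate and photomicroscopy. HCV RNA was measured by ΔCT real-time RT-PCR, 3–5 determinations per group, mean ± SEM.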

[4] = molecular target: endogenous NS3/4A protease from replicon microsomes (Hepatitis C virus genotype 1b, UniProt Q9WMX2); format: biochemical
Chain of endogenous NS3/4A protease from replicon microsomes (Q9WMX2 1027-1657): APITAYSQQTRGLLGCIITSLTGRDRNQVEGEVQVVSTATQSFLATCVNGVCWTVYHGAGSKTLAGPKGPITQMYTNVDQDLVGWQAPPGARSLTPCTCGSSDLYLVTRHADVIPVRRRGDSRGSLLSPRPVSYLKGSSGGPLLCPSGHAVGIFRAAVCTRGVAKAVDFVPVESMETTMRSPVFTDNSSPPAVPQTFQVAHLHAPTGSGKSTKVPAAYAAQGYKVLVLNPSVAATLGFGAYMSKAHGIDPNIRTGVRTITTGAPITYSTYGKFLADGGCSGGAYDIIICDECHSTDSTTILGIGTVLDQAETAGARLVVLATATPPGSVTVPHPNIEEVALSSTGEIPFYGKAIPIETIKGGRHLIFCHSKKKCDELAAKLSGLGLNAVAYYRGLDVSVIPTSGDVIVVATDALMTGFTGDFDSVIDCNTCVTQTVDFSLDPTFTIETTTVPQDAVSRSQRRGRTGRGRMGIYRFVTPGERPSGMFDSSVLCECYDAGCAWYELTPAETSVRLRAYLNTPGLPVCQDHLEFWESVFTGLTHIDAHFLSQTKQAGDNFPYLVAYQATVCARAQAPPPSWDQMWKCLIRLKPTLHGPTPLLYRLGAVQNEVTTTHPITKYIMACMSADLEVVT
Chain of endogenous NS3/4A protease from replicon microsomes (Q9WMX2 1658-1711): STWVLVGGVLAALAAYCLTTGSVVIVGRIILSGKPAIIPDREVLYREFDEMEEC

[5] = tested on: HCV replication in FL or NS replicons; format: cell-based, hepatitis C virus; conditions: 50 or 100 µM BV overnight with α-interferon
In short: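 Cell lines were Huh7.5 cells with full-length Con1 replicons (FL) and Huh5-15 cells with subgenomic replicons (NS). They received α-interferon alone or with BV. BV was dissolved in 0.2 N NaOH, and controls got the same NaOH volume. HCV RNA was measured by real-time RT-PCR using the comparative cycle threshold (ΔCT) method. Values are mean ± SEM of 3 determinations per point.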

[6] = tested on: HCV replication in Huh5-15NS replicon; assay: HCV replication in non-structural; format: cell-based, hepatitis C virus; conditions: for Relative [HCV] [ΔCΤ]: Huh5-15NS, control = 1.0
In short: (§1)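 Log-phase replicon cells were incubated overnight with hemin (0, 5, 10 or 20 µM) or control vehicle. Cells were Huh7.5FL (full-length Con1) or Huh5-15NS (subgenomic). Relative HCV RNA was found by real-time RT-PCR with the comparative cycle threshold (ΔCT) method and normalised to vehicle control = 1.0. Each value is the mean of four determinations.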

[7] = tested on: HCV replication in Huh7.5FL Con1 replicon; assay: HCV replication in full-length; format: cell-based, hepatitis C virus; conditions: for Relative [HCV] [ΔCΤ]: Huh7.5FL, control = 1.0
In short: as §1

In the case of `C=CC1=C(C)/C(=C/c2[nH]c(Cc3[nH]c(/C=C4\NC(=O)C(C)=C4C=C)c(C)c3CCC(=O)O)c(CCC(=O)O)c2C)NC1=O` [BR, bilirubin], the “Effect on cellular proliferation or toxicity” value (replicon cells) is reported as “no effect” and the “Effect on HCV protein expression by Western blot” value (“Effect on HCV protein expression” below) [1] is reported as “decreased NS5A”.

For `C=CC1=C(C)/C(=C/C2=NC(=C\c3[nH]c(/C=C4\NC(=O)C(C)=C4C=C)c(C)c3CCC(=O)O)/C(CCC(=O)O)=C2C)NC1=O` [Biliverdin, biliverdin-IX-α hydrochloride], the Ki [2] was 600 nM, the “Mode of inhibition of NS3/4A protease” value ([2]; Lineweaver-Burk plots) was “mixed competitive and non-competitive inhibition” and the “Effect of BV combined with #25346 on protease activity” value ([2]; assays in the presence of both BV and #25346) was “additive effect”. The “Effect on Huh7.5 cell infection with J6/JFH” value [3] was “markedly decreased”, the “Inhibition of endogenous NS3/4A protease” value [4] was “potently inhibited” and the “Effect on cellular proliferation or toxicity” value (replicon cells) was “no effect”. The “Effect on HCV protein expression” value [1] was “decreased NS5A” and the “Effect on α-interferon antiviral activity” value [5] was “clear additive effect”.

In the case of `[Cl][Fe][Cl]` [FeCl2], the “Effect on HCV protein expression” value [1] is reported as “decreased NS5A and core protein”.

hemin [Heme] was tested, and the “Relative [HCV] [ΔCΤ]” value ([6]; heme 5 uM overnight) was 0.27, the “Relative [HCV] [ΔCΤ]” value ([6]; heme 10 uM overnight) was 0.09 and the “Relative [HCV] [ΔCΤ]” value ([6]; heme 20 uM overnight) was 0.03. The “Lowest level at which antiviral effect is apparent” value ([6]; NS replicon, overnight incubation with hemin) was 5 µM, the “Lowest level at which antiviral effect is apparent” value ([7]; FL replicon, overnight incubation with hemin) was 5 µM and the “Relative [HCV] [ΔCΤ]” value ([7]; heme 5 uM overnight) was 0.22. The “Relative [HCV] [ΔCΤ]” value ([7]; heme 10 uM overnight) was 0.08 and the “Relative [HCV] [ΔCΤ]” value ([7]; heme 20 uM overnight) was 0.04.
